Assay outcomes from PubChem BioAssay.
An excerpt weighted towards active compounds, which were near 3.7% of everything screened.
MPTP block: blocks calcium-induced mitochondrial swelling. isolated mouse mitochondria, Ca2+ swelling absorbance, 30 min. inhibition, % at 10 µM. 360,000 compounds, 1.4% hits. AID 602449;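 active means inhibition of 50% or more, scaled per plate between neutral and stimulator controls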
NR3A LBD binder: modulates the human NR3A ligand-binding domain; NR3A LBD differential scanning fluorimetry, Tm shift; 0% = protein alone, 100% = glycine-bound protein; Tm shift relative to glycine control, % at 25 µM; 340,000 compounds, 2.5% hits;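 active means melting temperature shift of at least 10% of the positive control shift, at one fixed dose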
proCasp3 act: procaspase-3 (human) activation; P42574; recombinant procaspase-3 D3A, Ac-DEVD-pNA absorbance 405 nm; activation, % at 8.5 µM; 330,000 compounds, 0.11% hits; AID 463141;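 active means activation above the mean of all tested compounds plus 3 SD, cut at about 21% in these data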
Target sequence (P42574 whole entry D9A/D28A/D175A): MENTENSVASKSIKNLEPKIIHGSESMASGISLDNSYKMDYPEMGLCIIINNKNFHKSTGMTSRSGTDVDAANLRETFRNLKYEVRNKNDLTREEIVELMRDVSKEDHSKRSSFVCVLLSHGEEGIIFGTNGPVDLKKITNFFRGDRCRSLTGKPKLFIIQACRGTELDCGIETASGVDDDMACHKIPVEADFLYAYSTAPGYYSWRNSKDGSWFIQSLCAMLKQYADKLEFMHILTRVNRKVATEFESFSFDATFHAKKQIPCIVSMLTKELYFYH
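material = Procaspase-3 D3A mutant | probe or stimulus = Ac-DEVD-pNA | compound = single dose, 8.5 µM nominal compound, 0.8% DMSO | timing = 1 h preincubation, 2 h reaction | measured by = 405 nm absorbance of p-nitroaniline, reads at 0 and 120 min | benchmarks = DMSO-only low control, 5 µM PC-3 D3A high control | repeats = singlicate, each compound tested once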
aDG glyco up: alpha-DG glycosylation activation; Pro5-aDG cells, alpha-DG glycosylation AlphaScreen (IIH6); 0% Pro5, 100% B10-LARGE cell signal; activation, % at 10 µM; 360,000 compounds, 0.22% hits;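 active means activation of at least 8% versus controls, or a plate z-score of at least 8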;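 further: Pro5 are CHO cells carrying HIG-tagged alpha-DG that lacks glycosylation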
procasp7 counter: counter-screen for procaspase-3 activators: activators of human procaspase-7; P55210; recombinant procaspase-7, Ac-DEVD-pNA absorbance 405 nm; D23A/D198A/D206A triple mutant, cannot self-cleave; scale: DMSO 0, 5 µM enzyme 100; activation, % at 8.5 µM; 330,000 compounds, 0.093% hits;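 active means percent activation above the screen-wide mean plus 3 SD, cut at about 25% in these data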
Target sequence (P55210 whole entry D23A/D198A/D206A): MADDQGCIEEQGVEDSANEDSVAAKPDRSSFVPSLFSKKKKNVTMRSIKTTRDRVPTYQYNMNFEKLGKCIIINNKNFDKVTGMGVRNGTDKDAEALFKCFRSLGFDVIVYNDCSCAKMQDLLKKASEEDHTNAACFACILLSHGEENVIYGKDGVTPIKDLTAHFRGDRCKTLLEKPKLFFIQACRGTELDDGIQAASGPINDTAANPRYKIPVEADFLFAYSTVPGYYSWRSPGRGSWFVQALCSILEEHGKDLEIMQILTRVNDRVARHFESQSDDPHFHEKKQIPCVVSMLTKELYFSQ
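Assay system: Uncleavable procaspase-7 mutant enzyme / Input: 2 µM procaspase-7 mutant as dispensed / Dosing: single nominal 8.5 µM compound dose, 0.8% DMSO final / Timing: 1 h enzyme–compound preincubation and 2 h substrate reaction, both 25 °C / Detection: p-Nitroaniline absorbance at 405 nm, read at 0 and 120 min / Replication: singlicate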
proCasp7 act trip: activates human procaspase-7, counter-screen for procaspase-3 activators; activation, % at 8.5 µM; shares compounds with proCasp3 act; recombinant procaspase-7, Ac-DEVD-pNA absorbance; asp23/198/206-to-Ala mutant, cannot self-cleave; 210 tested, under 10 active;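 active means mean activation above a set limit taken from an earlier procaspase-7 screen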
procasp3 conf: procaspase-3 (human) activation, confirmed | recombinant PC-3 D3A, Ac-DEVD-pNA absorbance 405 nm; 100% is higher-enzyme control | activation, % at 8.5 µM | 210 compounds, 10% hits | shares compounds with proCasp3 act | AID 488954;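 active means mean activation above a set limit carried over from the earlier primary screen, cut at about 22% in these data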
Large screens that a line does not name were inactive (follow-up assays come after a bar, where shown).

CCOc1ccc(NC(=O)CN(C)C(=O)c2ccc(C3SCCS3)cc2)cc1OCC	proCasp3 act 21 | proCasp7 act trip inactive | procasp3 conf inactive
COc1ccc(-c2ccc(C(=O)Nc3cccc(C(F)(F)F)c3)c3occc23)c(C)c1	none (no result: NR3A LBD binder, proCasp3 act, procasp7 counter)
CCN1C(=O)c2cccc3c(S(=O)(=O)N(C(C)=O)c4ccc(OC(C)=O)cc4)ccc1c23	proCasp3 act 24 | proCasp7 act trip inactive | procasp3 conf inactive
O=C(COC(=O)c1ccccc1)Nc1ccccc1Br	none
Cc1cccc(C2=NN(c3ccccc3)[C@H](CO)[C@H]2c2ccc(F)cc2)c1	proCasp3 act 25 | proCasp7 act trip inactive | procasp3 conf inactive
CCn1c(SC(C)C(=O)NCC2CCCO2)nc2ccccc21 (stereo unspecified)	proCasp3 act 39 | proCasp7 act trip inactive | procasp3 conf inactive
CC(=O)Nc1cccc(NC(=O)Cc2cccs2)c1	none
Cc1c(O)ccc2c(CN3CCOCC3)cc(=O)oc12	proCasp3 act 21 | proCasp7 act trip inactive | procasp3 conf inactive
Cc1c(Cc2ccccc2)sc(/N=C/c2c(O)ccc3ccccc23)c1C(N)=O	NR3A LBD binder 12, proCasp3 act 32 | proCasp7 act trip inactive | procasp3 conf 26
Cc1ccc(OCC(=O)NC2CCS(=O)(=O)C2)c([N+](=O)[O-])n1 (stereo unspecified)	proCasp3 act 21 | proCasp7 act trip inactive | procasp3 conf inactive
Cc1cccc(NC(=O)C2CC3CCC2C3)c1C (stereo unspecified)	none
C=CCSC1=N/C(=C\c2sccc2C)C(=O)S1	proCasp3 act 59 | proCasp7 act trip inactive | procasp3 conf inactive
CCOC(=O)CC(=O)CSc1nc2sc(C)cc2c(=O)n1Cc1ccco1	proCasp3 act 59 | proCasp7 act trip inactive | procasp3 conf inactive
C=CCN(c1ccccc1OC)S(=O)(=O)c1cccc(C(=O)OCC(=O)c2c[nH]c3ccccc23)c1	NR3A LBD binder 29, proCasp3 act 22 | proCasp7 act trip inactive | procasp3 conf inactive
OC[C@@H]1[C@@H](c2ccc(Cl)cc2)C(c2ccc(F)cc2)=NN1c1ccccc1	NR3A LBD binder 30, proCasp3 act 24 | proCasp7 act trip inactive | procasp3 conf inactive
Cc1cccc(NC(=O)C(C)OC(=O)CNC(=O)C2CCCCC2)c1 (stereo unspecified)	none (no result: NR3A LBD binder, proCasp3 act, procasp7 counter)
Cc1nc2c(sc3nc(N4CCOCC4)c4c(c32)CC(C)(C)OC4)c(-c2ccc(Cl)cc2)c1C(=O)O	proCasp3 act 26 | proCasp7 act trip inactive | procasp3 conf inactive
Cc1ccc(S(=O)(=O)N(CC(=O)N2CCC(C)CC2)c2ccccc2)cc1	proCasp3 act 23 | proCasp7 act trip inactive | procasp3 conf inactive
Cn1c(=NC(=O)CS(=O)(=O)c2ccc(F)cc2)sc2ccccc21	proCasp3 act 22 | proCasp7 act trip inactive | procasp3 conf inactive
O=S(=O)(CCNCc1ccco1)NC1CCCCC1	none (no result: proCasp3 act, procasp7 counter)
CCOC(=O)C1(C)CCCCCN1C(=O)c1ccc(OC)cc1 (stereo unspecified)	none (no result: NR3A LBD binder, proCasp3 act, procasp7 counter)
Cc1c(CCC(=O)NCCCN2CCCC2=O)c(=O)oc2cc(O)ccc12	proCasp3 act 26 | proCasp7 act trip inactive | procasp3 conf inactive
O=C(COc1ccccc1)OCC(=O)c1c[nH]c2ccccc12	none
COC(=O)[C@@]12C[C@@H](CC(=O)N3CCN(C(=O)c4ccco4)CC3)C(=O)N(Cc3ccccc3)C1=CCC(C)(C)C2	none (no result: NR3A LBD binder, proCasp3 act, procasp7 counter)
C[C@H](O)[C@@H]1C(=O)N2CCc3ccc(N4CCN(C)CC4)cc3[C@@H]2C[C@@H]1N(C)C(=O)c1ccco1	none (no result: NR3A LBD binder, proCasp3 act, procasp7 counter)
CC(C)c1ccc(C(=O)COC(=O)C(O)c2ccccc2)cc1 (stereo unspecified)	none
COc1ccc(CCNc2cc(N3CCN(C(=O)c4ccc(C)cc4)CC3)ccc2[N+](=O)[O-])cc1OC	none (no result: MPTP block, NR3A LBD binder, aDG glyco up)
O=C(NCc1ccc(Cl)c(Cl)c1)c1cc(C2CCCCN2C(=O)c2cccs2)on1 (stereo unspecified)	none (no result: NR3A LBD binder, proCasp3 act, procasp7 counter)
CCCCn1c(N)c(N(CC(C)C)C(=O)C2CC(=O)N(c3ccc(C)cc3)C2)c(=O)[nH]c1=O (stereo unspecified)	proCasp3 act 22 | proCasp7 act trip inactive | procasp3 conf inactive
N#C/C(=C\c1cccn1S(=O)(=O)c1cccc([N+](=O)[O-])c1)S(=O)(=O)c1ccc(F)cc1	none (no result: NR3A LBD binder, proCasp3 act, procasp7 counter)
CCCCCCN1C=CC(=C/C=C(\C#N)C(=O)OCC)C=C1	proCasp3 act 24 | proCasp7 act trip inactive | procasp3 conf inactive
Cn1c(N)c(C(=O)N2CCN(c3ccccc3)CC2)c(=O)n(C)c1=O	none (no result: NR3A LBD binder, proCasp3 act, procasp7 counter)
CCOC(=O)c1cc(-c2ccc(/C=N\n3cnnc3)o2)ccc1Cl	proCasp3 act 29 | proCasp7 act trip inactive | procasp3 conf inactive
Cc1cccc(N(Cc2ccccc2)C(=O)C2CCN(C(=O)c3ccccc3C)CC2)c1	none
COc1ccc(C2CC(c3cccc(F)c3)=NN2c2ccc(S(N)(=O)=O)cc2)cc1 (stereo unspecified)	NR3A LBD binder 37, proCasp3 act 37 | proCasp7 act trip inactive | procasp3 conf inactive
CN(C)Cc1csc(NC(=O)Nc2ccccc2Oc2ccccc2)n1	none (no result: NR3A LBD binder, proCasp3 act, procasp7 counter)
Cc1cc(N2CCN(C(=O)Nc3ccc(F)cc3F)CC2)c2ccccc2n1	none
O=C(NCC1CCCO1)c1csc2c1CCCC2 (stereo unspecified)	none
CCN(CC)c1ccc(/C=N/NC(=O)c2cccc(S(=O)(=O)Nc3ccccc3OC)c2)c(O)c1	NR3A LBD binder 14, proCasp3 act 39 | proCasp7 act trip inactive | procasp3 conf inactive
C/C(=N\Nc1nc(C)cc(C)n1)c1ccc(N2CCOCC2)cc1	none
CC(C)(C)C1CCC(C(=O)OCC(=O)c2ccc[nH]2)CC1 (stereo unspecified)	none
O=C(O)/C=C\C(=O)Nc1ccc(F)c(F)c1F	none
COc1ccc2oc(C(=O)OCC(=O)Nc3cc(S(=O)(=O)N4CCOCC4)ccc3OC)c(C)c2c1	proCasp3 act 22 | proCasp7 act trip inactive | procasp3 conf inactive
Cc1ccc(NC(=O)CCNS(=O)(=O)c2cccc3nonc23)cc1Cl	none
CCN1CCN(c2ncnc3c2sc(=S)n3-c2ccccc2)CC1	proCasp3 act 23 | proCasp7 act trip inactive | procasp3 conf inactive
